# High-throughput results from PubChem.
# PPC-1+TRAIL kill: compounds killing PPC-1 cancer cells with TRAIL present, primary screen, TRAIL potentiator project, ATPLite luminescence, uHTS. PPC-1 cells + TRAIL, ATPLite viability luminescence. cell killing (% activity), % at 4 µM or 5 µM. actives 0.41% (n = 220,000). AID 1443, 2008;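 active = cell killing above 50% in the first pass at 4 µM, then a duplicate retest at 5 µM averaging 50% or more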;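 note: plate controls were cells with TRAIL plus DMSO for no effect and medium-only wells lacking cells for full effect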
# FLuc stim CS: FLuc activators, initial screening, artefact control for FLuc-dependent activation tests, biochemical, ATPlite luminescence. 200,000 tested, under 10 active. activation factor at 10 µM. Luciferin 4-monooxygenase (Photinus pyralis), P08659. AID 1027, 2008. ATPlite luciferase biochemical, 10 min; 0 = ATP-free wells, 1 = DMSO control;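 active = luciferase activation factor, scaled between plate controls, of at least 2 with compound at 10 µM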
# Target sequence (P08659 whole entry, looked up): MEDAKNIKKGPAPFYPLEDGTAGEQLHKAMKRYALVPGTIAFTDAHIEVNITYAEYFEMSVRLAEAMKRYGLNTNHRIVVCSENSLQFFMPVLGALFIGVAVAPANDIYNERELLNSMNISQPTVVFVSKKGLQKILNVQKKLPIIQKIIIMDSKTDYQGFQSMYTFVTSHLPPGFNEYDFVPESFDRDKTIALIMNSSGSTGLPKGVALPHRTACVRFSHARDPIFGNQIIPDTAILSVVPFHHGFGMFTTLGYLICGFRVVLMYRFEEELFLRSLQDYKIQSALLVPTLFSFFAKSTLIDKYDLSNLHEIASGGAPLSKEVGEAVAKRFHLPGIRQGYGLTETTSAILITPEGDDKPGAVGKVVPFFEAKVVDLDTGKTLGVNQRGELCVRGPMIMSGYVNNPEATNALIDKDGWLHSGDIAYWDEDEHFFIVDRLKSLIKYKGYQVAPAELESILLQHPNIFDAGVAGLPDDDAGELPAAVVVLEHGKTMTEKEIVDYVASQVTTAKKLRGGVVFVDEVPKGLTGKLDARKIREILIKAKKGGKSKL
#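 Assay system: Luciferase/luciferin reagent mix; Medium: PBS as buffer for the ATP substrate; Dosing: test compounds dosed from 2 mM stocks in 100% DMSO; Times: 10 min, room temperature; Signal: luminescence from luciferase reaction; Read-out: luciferase activation; Controls: No-ATP low control, compound-free enzyme-plus-ATP high control.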
# TRAIL sens C8: viability loss with TRAIL in NB7+C8 cells, primary screen, TRAIL sensitizer project, cell-based, ATPlite luminescence; inhibition (viability loss, TRAIL sensitization), % at 10 µM; actives 1% (n = 360,000);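 active = compounds causing at least 50% loss of cell viability in the single-dose screen, relative to plate controls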
# FLuc inhib CS: firefly luciferase enzyme inhibitors, primary screen, artefact control for luciferase-based inhibitor screens, biochemical, luminescence, ATPLite; actives 1.5% (n = 200,000); AID 1006, 2008; inhibition, % at 10 µM; Luciferin 4-monooxygenase (Photinus pyralis), P08659; 10 min;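 active = inhibition above about 50% when tested at 10 µM, limit read from the data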
# Active calls of the source: *; / = no result given. Compounds with a hit are over-represented: about 1.5% of the library has one in this group of screens.
SMILES,PPC-1+TRAIL kill,FLuc stim CS,TRAIL sens C8,FLuc inhib CS
CC1CCCC(C)N1C(=O)COC(=O)C1CCN(S(=O)(=O)c2c(Cl)cccc2Cl)CC1 (centres undefined),/,/,4,/
Cn1c(N2CCN(C(=O)NC34CC5CC(CC(C5)C3)C4)CC2)nc2ccccc21,3,1.1,-11,-8
C/C(Cn1nnc([N+](=O)[O-])n1)=N\NC(=O)c1ccc(O)cc1,14,/,57*,/
Cc1cc(N=NC(=O)c2ccccc2O)c2ccccc2c1O,-7,0.5,14,49
COC(=O)c1sc(NC(=S)NC(=O)c2cccc(C)c2)nc1C,13,0.5,51*,50
O=C(Cn1ncc2c([nH]c3ccccc32)c1=O)N1CCc2ccccc2C1,/,/,2,/
COc1ccc(NC(=O)CSc2nc3ccc(Nc4nc(N5CCOCC5)nc(N5CCOCC5)n4)cc3s2)cc1,/,/,23,/
CCOC(=O)N1CCN(CC(=O)Nc2c(C(=O)OC)[nH]c3cccc(Cl)c23)CC1,0,1.1,-17,-8
CCCCn1c(CCl)nc2cc(S(=O)(=O)N3CCOCC3)ccc21,/,/,69*,/
CNC(=O)c1ccsc1NC(=O)c1ccc2c(c1)CCCC2,40,0.3,40,74*
CCOC(=O)Cc1nnc(-c2ccccc2)o1,3,1,-9,1
COc1ccc(OC)c(C(=O)NC(CC(N)=O)c2ccc(NCc3ccc(F)c(F)c3)c([N+](=O)[O-])c2)c1 (centres undefined),/,/,0,/
CN=c1sc2c(n1C)C(=O)c1ccccc1C2=O,/,/,76*,/
O=C(N/N=C\c1ccccn1)c1ccccc1O,16,0.3,18,69*
COC(=O)N/N=C/c1cc(Br)ccc1O,-5,1,1,0
O=C(/C=C/c1ccccc1)c1ccc2c(c1)OCCCCO2,7,0.1,15,88*
O=C(N/N=C/c1ccc[nH]1)c1c[nH]c2ccccc12,/,/,78*,/
NC(=O)c1ccccc1NC(=O)/C=C/c1cccc(Cl)c1,14,0.4,20,56*
CC1(C(=O)NS(=O)(=O)c2ccccc2)CCN1C(=O)c1ccccc1CCc1ccccc1 (centres undefined),/,/,0,/
COc1ccc(C2=Nc3ccccc3OC2)cc1,9,0.5,13,51*
O=C(Nc1ccc(O)cc1)/C(=C\C=C\c1ccccc1)NC(=O)c1ccccc1,5,/,-3,/
O=C(NCCc1cccc(Cl)c1)c1ccc2c(c1)OCO2,/,/,57*,/
Cc1cc(N2CCN(CC(O)C(F)(F)F)CC2)c2ccccc2n1 (centres undefined),/,/,10,/
CC(=O)Nc1ccc(NC(=O)c2nc(S(=O)(=O)Cc3ccccc3)ncc2Cl)cc1,/,/,16,/
CC(C)(C)C(=O)Nc1ccc(NC(=O)c2ccco2)nc1,/,/,95*,/
SMILES,PPC-1+TRAIL kill,FLuc stim CS,TRAIL sens C8,FLuc inhib CS
COc1ccc(-n2c(SC)nnc2-c2c[nH]c3ccccc23)cc1,9,1.1,1,-9
O=C(CSc1nnc(NC(=O)c2ccccc2F)s1)Nc1ccccc1F,45,0.1,58*,89*
CCn1c(SCC(=O)Nc2ccc(C(C)=O)cc2)nnc1C1CC1,/,/,2,/
Cc1ccc(C(=O)Nc2ccc3nc(C)sc3c2)s1,29,0.7,16,25
CN1CCN(c2nc(-c3ccc(C(C)(C)C)cc3)nc3ccccc23)CC1,/,/,71*,/
O=c1nc2cccc3c2=c(/c1=C(\O)c1ccccc1)c1ccccc1c3=O,22,1.1,-2,-8
Cc1ccc(C(=O)N(CC(=O)Nc2ccc(Cl)c(Cl)c2)Cc2ccco2)cc1,15,0.9,-2,5
Cn1c(N)c(C(=O)COC(=O)c2ccccc2C(=O)c2ccc(Cl)c([N+](=O)[O-])c2)c(=O)n(C)c1=O,/,/,92*,/
Brc1ccc(OCc2nc3ccccc3[nH]2)cc1,/,/,18,/
CCN(CC)S(=O)(=O)c1cccc(C(=O)OCC(=O)c2ccc3c(c2)OCCO3)c1,14,0.1,-3,87*
O=c1c2cc(-c3ccccc3)sc2nc2n1CCC2,45,0.3,/,68*
Cc1ccc(/C=C/C(=O)c2ccc(C)cc2)cc1,18,0.5,1,54*
O=C(Nc1ccc(-c2nc3ccccc3[nH]2)cc1)c1ccco1,33,0.4,40,58*
NNc1nc(-c2ccccc2Cl)nc2ccccc12,/,/,0,/
CCCN1C(=O)/C(=C/c2ccccc2OCc2ccc(C(=O)O)cc2)NC1=S,15,0.3,1,72*
C/C(=N\Nc1nc2ccccc2[nH]1)c1ccc2c(c1)OCCO2,32,0.2,40,78*
FC(F)(F)c1cnc(-c2cnc(-c3ccccn3)nc2)c(Cl)c1,47,0.4,36,64*
Cc1ccc(C(=O)c2coc3c2C(=O)C(=O)c2ccccc2-3)cc1,-8,1,-5,-2
CCc1ccc2c(c1)C(=O)c1ccccc1C2=O,25,0.6,12,36
COc1ccc(C(=O)N/N=C(/C)c2cccc(NC(=O)c3ccccc3F)c2)cc1,/,/,59*,/
Nc1c(C(=O)N2CCOCC2)sc2nc3c(cc12)CCCC3,/,/,57*,/
Cc1cccc(Nc2ncc3c(n2)CC(c2ccco2)CC3=O)c1 (centres undefined),7,1.1,0,-6
CCn1c(SC(C)C(=O)Nc2ccc3c(c2)OCCO3)nnc1C1CC1 (centres undefined),/,/,1,/
COc1cccc2sc(Nc3nnc(-c4cccs4)o3)nc12,26,0.4,32,56*
COc1ccc(N/C=C/C(=O)c2ccccc2)cc1,/,/,71*,/
SMILES,PPC-1+TRAIL kill,FLuc stim CS,TRAIL sens C8,FLuc inhib CS
N#C/C(=C\c1ccc(N2CCOCC2)o1)c1nc2ccccc2[nH]1,14,0.2,57*,85*
CN(Cc1ccccc1)C(=O)c1ccc(Nc2nc(C(N)Cc3ccccc3)cs2)nc1 (centres undefined),/,/,17,/
CCOC(=O)C1=CN(Cc2ccco2)S(=O)(=O)N(C)C1c1ccc(C(F)(F)F)cc1 (centres undefined),/,/,4,/
N/C(=N\OC(=O)COc1ccc(Cl)cc1Cl)c1ccccn1,41,0.5,54*,50
CC(C)(C)OC(=O)NCCCCCNC(=O)c1[nH]cnc1C(=O)Nc1cc(Br)ccc1F,/,/,58*,/
O=C(Nc1ccccc1)c1ccc2ccccc2n1,31,0.5,27,52*
CC(=O)N1CCN(c2ccc(NCc3cccs3)cc2)CC1,7,1.1,-9,-6
CCC(=O)Nc1cc(-c2nn(CC(=O)N3CCCCC3)c(=O)c3ccccc23)ccc1N1CCOCC1,-26,0.9,-15,14
Cc1cc(C(=O)COC(=O)C2=COCCO2)c(C)n1-c1ccccc1,/,/,73*,/
Oc1[nH]c2ccccc2c1C=Nc1ccc2c(c1)OCCO2,36,0.2,57*,76*
COc1cccc2sc3cc(C#CC4(O)CCCCC4)ccc3c(=O)c12,/,/,48,/
